Laboratory results as given in ChEMBL document CHEMBL5678798 (Clin Cancer Res, 2009).
Calls of active or inactive are those of the source. The calls are words filed in the database; no cut-off is given here.

Legend:
[1] = Toxicity in nu/nu CD-1 mouse xenografted with human HT-29 cells assessed as reduction in body weight at 30 mg/kg, po for 21 days relative to control; type: organism-based; conditions: in vivo, 504 h, time 21 day
[2] = biological target: Protein-tyrosine kinase 6 (Homo sapiens) (UniProt Q13882); experiment: Inhibition of N-terminal His6-tagged recombinant full-length human BRK expressed in baculovirus infected Sf21 cells at 0.3 uM by filter binding assay relative to control
How it was run: (§1)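 Outsourced single-concentration screen in a commercial panel of 233 protein kinases, run as radiometric filter-binding activity assays. Test agent was tested at 0.3 or 3 µmol/L, as given in each line, from a 10 mmol/L DMSO stock. Activity is expressed as percent inhibition relative to control.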

[3] = biological target: Proto-oncogene tyrosine-protein kinase receptor Ret (Homo sapiens) (UniProt P07949); experiment: Inhibition of N-Terminal GST-tagged recombinant human Ret (658 to end residues) expressed in baculovirus infected Sf21 cells at 3 uM by filter binding assay relative to control
How it was run: (§2)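 KinaseProfiler panel of 233 kinases: radiometric filter-binding activity assays with compound at 0.3 or 3 µmol/L. Read-out is percent inhibition.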

[4] = system: HN5; experiment: Antiproliferative activity against human HN5 cells assessed as reduction in cell viability after 72 hrs by CellTiter-Glo assay; type: functional, cell-based; conditions: HN5, 72 h
How it was run: (§3)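 Cells seeded in 96-well plates, left overnight at 37°C, then exposed to a range of test concentrations for 72 h. Viability read by CellTiter-Glo luminescence; IC50 from four-parameter curve fit. Lines kept at 37°C, 5% CO2, in recommended growth medium.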

[5] = In vivo inhibition of IGF1R in mouse NIH-3T3/LISN cells xenografted in IGF1-stimulated nu/nu CD-1 mouse assessed as reduction in IGF1R phosphorylation at 3.5 umol/L blood compound concentration pretreated for 4 hrs followed by IGF1 stimulation and measured after 10 min by […] relative to control; type: functional; conditions: dose 3.5 µmol/L; time 250 min; 4.167 h; at 3.5 µM
How it was run: (§4)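 Female nu/nu CD-1 mice, three per group, bearing ~500 mm3 tumors, given one oral dose of compound or vehicle. At 4 h, 10 µg hIGF-I i.v. via tail vein; saline controls. Tumor and blood taken 10 min later. Tumor lysates in RIPA captured on anti-IGF-IR plates and probed with europium anti-phosphotyrosine. Phospho/total IGF-IR expressed as % of ligand-stimulated control. Blood levels by LC-MS/MS.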

[6] = biological target: Serine/threonine-protein kinase 17A (Homo sapiens) (UniProt Q9UEE5); experiment: Inhibition of N-terminal 6His-tagged recombinant full-length human DRAK1 expressed in baculovirus infected Sf21 cells at 3 uM by filter binding assay relative to control; how it was run: as §2
[7] = biological target: Receptor-type tyrosine-protein kinase FLT3 (Homo sapiens, UniProt P36888); experiment: Inhibition of N-terminal GST tagged recombinant human Flt3 (564 to end residues) expressed in Sf21 cells by filter binding assay
[8] = biological target: MAP kinase-activated protein kinase 5 (Homo sapiens) (UniProt Q8IW41); experiment: Inhibition of N-terminal His6-tagged recombinant human full-length PRAK expressed in baculovirus infected Sf21 cells at 3 uM by filter binding assay relative to control
[9] = system: COLO 205; experiment: In vivo inhibition of IGF1R in human COLO 205 cells xenografted in IGF1-stimulated po dosed nu/nu CD-1 mouse assessed as reduction in IGF1R phosphorylation pretreated for 4 hrs followed by IGF1 stimulation and measured after 15 min by radioimmunoprecipitation assay; type: functional, organism-based; conditions: dose 1-60 mg/kg, time 4.17 hrs, in the assay text read “measured after 10 min” for “measured after 15 min”; how it was run: as §4
[10] = biological target: Glycogen synthase kinase-3 alpha (Homo sapiens) (UniProt P49840); experiment: Inhibition of N-terminal His6-tagged recombinant human GSK3alpha (2 to end residues) expressed in Sf21 cells at 0.3 uM by filter binding assay relative to control
[11] = system: COLO 205; experiment: Induction of cell cycle arrest in human COLO 205 cells assessed as decrease in cells accumulation at G2/M phase at 0.03 to 10 uM incubated for 24 to 48 hrs by propidium iodide staining based flow cytometric analysis; type: functional; conditions: dose 0.03-10 µM, time lower 24.0 hrs, time upper […]
How it was run: (§5)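 COLO 205, MCF-7 or NCI-H929 cells seeded in 96-well plates overnight at 37°C, then exposed to DMSO or increasing compound concentrations for 24 or 48 h. Fixed and stained with propidium iodide (Vindelov method), then analysed by flow cytometry for sub-G1, G1, S and G2-M fractions. Experiment repeated twice.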

[12] = biological target: Serine/threonine-protein kinase PLK2 (Homo sapiens) (UniProt Q9NYY3); experiment: Inhibition of human Snk at 3 uM by filter binding assay relative to control
[13] = biological target: Phosphatidylinositol 4,5-bisphosphate 3-kinase catalytic subunit gamma isoform (Homo sapiens, UniProt P48736); experiment: Inhibition of PI3Kgamma (unknown origin)
[14] = Antiproliferative activity against human TC71 cells assessed as reduction in cell viability after 72 hrs by CellTiter-Glo assay; type: functional, cell-based; conditions: TC-71, 72 h; how it was run: as §3
[15] = species: Rattus norvegicus; experiment: Inhibition of recombinant rat AMPK at 0.3 uM by filter binding assay relative to control
[16] = biological target: Tyrosine-protein kinase ITK/TSK (Homo sapiens, UniProt Q08881); experiment: Inhibition of ITK (unknown origin)
[17] = biological target: Insulin receptor (Mus musculus) (UniProt P15208); conditions: CD-1, dose >= 30.0 mg/kg, route po, time 4.25 hrs
[18] = biological target: Protein kinase C theta type (Homo sapiens, UniProt Q04759); experiment: Inhibition of PKCtheta (unknown origin)
[19] = biological target: Insulin receptor (Mus musculus) (UniProt P15208); conditions: CD-1, dose 30.0 mg/kg, route po, time 21.0 day
[20] = biological target: Death-associated protein kinase 2 (Homo sapiens) (UniProt Q9UIK4); experiment: Inhibition of N-terminal GST-tagged recombinant human full length DAPK2 expressed in baculovirus infected Sf21 cells at 0.3 uM by filter binding assay relative to control; how it was run: as §1
[21] = biological target: High affinity nerve growth factor receptor (Homo sapiens, UniProt P04629); experiment: Inhibition of N-terminal His6-tagged recombinant human TrkA (440 to end residues) expressed in baculovirus infected Sf21 cells by filter binding assay
[22] = system: COLO 205; experiment: Induction of cell cycle arrest in human COLO 205 cells assessed as decrease in cells accumulation at S phase at 0.03 to 10 uM incubated for 24 to 48 hrs by propidium iodide staining based flow cytometric analysis; type: functional; conditions: dose 0.03-10 µM, time lower 24.0 hrs, time upper […]; how it was run: as §5
[23] = biological target: Serine/threonine-protein kinase TBK1 (Homo sapiens) (UniProt Q9UHD2); experiment: Inhibition of N-terminal His6-tagged recombinant full-length human TBK1 expressed in baculovirus infected Sf21 cells at 3 uM by filter binding assay relative to control; how it was run: as §1
[24] = biological target: cGMP-dependent protein kinase 1 (Homo sapiens) (UniProt Q13976); experiment: Inhibition of N-terminal 6His-tagged recombinant full-length human PKG1beta expressed in baculovirus infected Sf21 cells at 3 uM by filter binding assay relative to control; how it was run: as §2
[25] = biological target: Serine/threonine-protein kinase Nek11 (Homo sapiens) (UniProt Q8NG66); experiment: Inhibition of 6His-tagged recombinant human full-length NEK11 expressed in baculovirus infected Sf21 cells at 0.3 uM by filter binding assay relative to control; how it was run: as §2

Insulin receptor (Mus musculus), sequence (P15208 28-748 limits assumed): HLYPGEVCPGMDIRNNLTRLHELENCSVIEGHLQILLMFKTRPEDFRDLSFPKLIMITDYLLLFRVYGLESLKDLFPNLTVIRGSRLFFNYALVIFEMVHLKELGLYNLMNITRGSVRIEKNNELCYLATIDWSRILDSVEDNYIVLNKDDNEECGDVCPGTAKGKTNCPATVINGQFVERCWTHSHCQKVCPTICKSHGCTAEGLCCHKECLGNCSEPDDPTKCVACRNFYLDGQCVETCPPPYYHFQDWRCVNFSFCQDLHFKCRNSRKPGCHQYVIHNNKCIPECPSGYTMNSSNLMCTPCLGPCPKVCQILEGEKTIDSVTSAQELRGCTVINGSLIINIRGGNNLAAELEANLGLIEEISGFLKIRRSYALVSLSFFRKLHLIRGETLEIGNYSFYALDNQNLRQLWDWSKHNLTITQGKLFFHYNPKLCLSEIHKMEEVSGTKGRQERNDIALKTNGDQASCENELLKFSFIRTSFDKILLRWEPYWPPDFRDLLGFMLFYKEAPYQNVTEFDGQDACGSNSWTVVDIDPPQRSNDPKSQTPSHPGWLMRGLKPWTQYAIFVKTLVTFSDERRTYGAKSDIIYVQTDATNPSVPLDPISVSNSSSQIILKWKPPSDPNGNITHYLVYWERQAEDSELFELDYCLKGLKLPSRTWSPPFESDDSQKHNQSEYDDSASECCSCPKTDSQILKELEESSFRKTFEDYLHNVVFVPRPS
Insulin receptor (Mus musculus), sequence (P15208 753-1372 limits assumed): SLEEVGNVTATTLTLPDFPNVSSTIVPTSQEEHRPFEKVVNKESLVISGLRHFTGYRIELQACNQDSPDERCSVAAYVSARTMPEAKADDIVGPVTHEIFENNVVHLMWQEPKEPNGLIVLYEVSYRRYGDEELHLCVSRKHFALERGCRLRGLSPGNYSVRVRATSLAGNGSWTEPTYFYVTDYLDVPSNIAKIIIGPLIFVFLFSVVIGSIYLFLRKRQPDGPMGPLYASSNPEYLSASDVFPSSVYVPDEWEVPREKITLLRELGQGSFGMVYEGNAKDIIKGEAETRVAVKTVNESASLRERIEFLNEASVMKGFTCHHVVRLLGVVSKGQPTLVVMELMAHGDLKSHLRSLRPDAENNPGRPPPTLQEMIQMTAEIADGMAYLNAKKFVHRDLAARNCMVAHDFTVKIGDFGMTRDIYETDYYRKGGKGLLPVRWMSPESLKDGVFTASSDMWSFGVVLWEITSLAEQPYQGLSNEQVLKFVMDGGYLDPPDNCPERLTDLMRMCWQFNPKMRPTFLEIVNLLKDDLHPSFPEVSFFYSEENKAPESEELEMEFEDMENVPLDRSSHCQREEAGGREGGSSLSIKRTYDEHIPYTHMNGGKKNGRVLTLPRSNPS
Phosphatidylinositol 4,5-bisphosphate 3-kinase catalytic subunit gamma isoform, sequence (P48736 whole entry, canonical isoform): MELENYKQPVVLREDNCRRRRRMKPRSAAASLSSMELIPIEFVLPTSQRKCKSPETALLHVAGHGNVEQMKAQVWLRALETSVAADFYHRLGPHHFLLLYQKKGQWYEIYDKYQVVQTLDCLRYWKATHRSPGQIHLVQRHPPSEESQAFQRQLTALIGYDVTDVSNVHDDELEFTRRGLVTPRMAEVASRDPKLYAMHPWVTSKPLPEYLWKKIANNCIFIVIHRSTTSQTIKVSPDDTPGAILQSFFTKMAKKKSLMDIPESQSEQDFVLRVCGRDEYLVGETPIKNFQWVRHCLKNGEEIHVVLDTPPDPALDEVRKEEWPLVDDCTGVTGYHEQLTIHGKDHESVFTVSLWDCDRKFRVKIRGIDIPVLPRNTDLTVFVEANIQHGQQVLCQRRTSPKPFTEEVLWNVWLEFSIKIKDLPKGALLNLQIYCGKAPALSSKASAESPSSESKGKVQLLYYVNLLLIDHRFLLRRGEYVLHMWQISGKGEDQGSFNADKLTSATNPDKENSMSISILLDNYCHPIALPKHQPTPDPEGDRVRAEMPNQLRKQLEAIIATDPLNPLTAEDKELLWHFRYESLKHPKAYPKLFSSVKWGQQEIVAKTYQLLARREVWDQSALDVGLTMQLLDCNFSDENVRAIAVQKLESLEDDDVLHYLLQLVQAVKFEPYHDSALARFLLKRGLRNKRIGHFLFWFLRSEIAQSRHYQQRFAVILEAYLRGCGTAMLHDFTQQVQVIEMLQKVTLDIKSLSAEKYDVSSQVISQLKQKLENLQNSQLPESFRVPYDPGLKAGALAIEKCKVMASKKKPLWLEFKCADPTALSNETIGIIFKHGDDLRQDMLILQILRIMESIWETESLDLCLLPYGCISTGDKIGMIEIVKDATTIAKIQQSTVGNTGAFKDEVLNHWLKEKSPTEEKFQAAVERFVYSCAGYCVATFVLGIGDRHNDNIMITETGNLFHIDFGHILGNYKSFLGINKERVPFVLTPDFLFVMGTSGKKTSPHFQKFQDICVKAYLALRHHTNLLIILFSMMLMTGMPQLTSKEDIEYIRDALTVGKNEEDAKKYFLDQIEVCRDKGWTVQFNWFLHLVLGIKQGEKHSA
Protein-tyrosine kinase 6 (Homo sapiens), sequence (Q13882 whole entry, looked up): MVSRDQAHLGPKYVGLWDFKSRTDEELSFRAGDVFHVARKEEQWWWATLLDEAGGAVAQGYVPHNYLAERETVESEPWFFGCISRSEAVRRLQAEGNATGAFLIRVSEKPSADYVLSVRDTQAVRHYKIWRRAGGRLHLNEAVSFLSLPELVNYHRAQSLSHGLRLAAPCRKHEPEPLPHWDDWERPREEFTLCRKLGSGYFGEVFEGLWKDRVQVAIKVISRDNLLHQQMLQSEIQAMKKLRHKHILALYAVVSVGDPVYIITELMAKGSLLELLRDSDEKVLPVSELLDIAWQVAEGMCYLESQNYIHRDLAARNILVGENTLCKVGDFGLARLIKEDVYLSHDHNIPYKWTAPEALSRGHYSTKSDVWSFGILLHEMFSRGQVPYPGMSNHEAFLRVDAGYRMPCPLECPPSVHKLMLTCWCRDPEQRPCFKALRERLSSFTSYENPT
Receptor-type tyrosine-protein kinase FLT3, sequence (P36888 whole entry): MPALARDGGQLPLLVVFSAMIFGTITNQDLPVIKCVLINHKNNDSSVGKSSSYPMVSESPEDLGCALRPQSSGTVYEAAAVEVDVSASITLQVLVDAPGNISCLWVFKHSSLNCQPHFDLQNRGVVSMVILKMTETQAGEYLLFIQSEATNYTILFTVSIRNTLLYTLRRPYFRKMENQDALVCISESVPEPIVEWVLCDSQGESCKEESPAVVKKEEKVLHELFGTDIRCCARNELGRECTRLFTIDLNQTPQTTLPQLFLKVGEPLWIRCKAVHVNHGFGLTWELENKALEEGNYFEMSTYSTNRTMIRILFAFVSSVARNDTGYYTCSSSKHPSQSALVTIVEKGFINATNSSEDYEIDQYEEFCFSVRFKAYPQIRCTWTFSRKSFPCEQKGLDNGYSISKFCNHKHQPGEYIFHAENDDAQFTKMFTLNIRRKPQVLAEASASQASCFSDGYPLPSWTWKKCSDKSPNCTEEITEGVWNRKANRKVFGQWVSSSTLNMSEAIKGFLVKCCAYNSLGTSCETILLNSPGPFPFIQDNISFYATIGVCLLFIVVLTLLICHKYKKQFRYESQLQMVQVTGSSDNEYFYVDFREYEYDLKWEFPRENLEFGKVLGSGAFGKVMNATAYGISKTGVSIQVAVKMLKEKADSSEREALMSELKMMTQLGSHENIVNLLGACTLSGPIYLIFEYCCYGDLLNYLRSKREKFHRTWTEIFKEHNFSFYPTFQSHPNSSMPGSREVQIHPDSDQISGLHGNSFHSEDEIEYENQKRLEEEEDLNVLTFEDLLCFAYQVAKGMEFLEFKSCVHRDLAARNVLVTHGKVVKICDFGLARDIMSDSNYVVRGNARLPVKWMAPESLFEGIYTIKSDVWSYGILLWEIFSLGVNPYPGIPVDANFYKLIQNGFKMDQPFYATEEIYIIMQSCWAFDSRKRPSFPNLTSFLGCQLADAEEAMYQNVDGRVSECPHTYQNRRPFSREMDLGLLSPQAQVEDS
Serine/threonine-protein kinase 17A (Homo sapiens), sequence (Q9UEE5 whole entry): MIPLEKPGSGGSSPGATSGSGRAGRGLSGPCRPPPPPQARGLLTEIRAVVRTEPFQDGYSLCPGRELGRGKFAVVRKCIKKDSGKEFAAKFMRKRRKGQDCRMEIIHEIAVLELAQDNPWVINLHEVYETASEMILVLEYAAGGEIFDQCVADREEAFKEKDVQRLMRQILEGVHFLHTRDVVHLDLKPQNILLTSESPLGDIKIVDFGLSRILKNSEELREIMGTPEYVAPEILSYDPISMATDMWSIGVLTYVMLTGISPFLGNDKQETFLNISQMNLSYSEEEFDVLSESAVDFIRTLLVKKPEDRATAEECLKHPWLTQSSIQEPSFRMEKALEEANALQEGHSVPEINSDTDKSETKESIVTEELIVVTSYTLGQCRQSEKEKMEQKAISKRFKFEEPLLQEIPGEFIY
cGMP-dependent protein kinase 1 (Homo sapiens), sequence (Q13976 whole entry): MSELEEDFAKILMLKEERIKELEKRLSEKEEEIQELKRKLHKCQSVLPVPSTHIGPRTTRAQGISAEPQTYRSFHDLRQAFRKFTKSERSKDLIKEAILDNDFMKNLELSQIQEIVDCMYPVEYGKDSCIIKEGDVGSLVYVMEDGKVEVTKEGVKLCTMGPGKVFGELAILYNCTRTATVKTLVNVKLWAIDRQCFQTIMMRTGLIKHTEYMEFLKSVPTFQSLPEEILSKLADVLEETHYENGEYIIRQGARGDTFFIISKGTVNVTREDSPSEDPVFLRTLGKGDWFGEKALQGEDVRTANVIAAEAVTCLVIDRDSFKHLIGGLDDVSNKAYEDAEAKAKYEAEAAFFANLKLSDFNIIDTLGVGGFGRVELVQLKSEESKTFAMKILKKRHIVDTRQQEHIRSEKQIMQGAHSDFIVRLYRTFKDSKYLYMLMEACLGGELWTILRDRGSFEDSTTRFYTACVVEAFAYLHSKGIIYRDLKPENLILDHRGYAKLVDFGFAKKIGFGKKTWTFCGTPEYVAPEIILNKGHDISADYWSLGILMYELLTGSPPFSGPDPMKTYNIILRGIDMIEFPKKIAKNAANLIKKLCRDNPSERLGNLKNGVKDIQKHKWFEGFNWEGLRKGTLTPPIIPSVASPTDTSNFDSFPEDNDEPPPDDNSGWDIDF

SMILES: CCc1cc(Nc2nccc(-c3c(-c4ccc(OC)c(C(=O)Nc5c(F)cccc5F)c4)nc4ccccn34)n2)c(OC)cc1N1CCC(N2CCN(S(C)(=O)=O)CC2)CC1
- Activity [1]: Non-Toxic
- inhibition [2]: 25%
- inhibition [3]: 52%
- IC50 [4]: > 20 µM
- inhibition (INH) [5]: 100%
- inhibition [6]: 10%
- IC50 [7]: 2.85 µM
- inhibition [8]: 35%
- inhibition [9]: Dose-Dependent Effect
- inhibition [10]: -10%
- Activity [11]: Active
- inhibition [12]: -8%
- IC50 [13]: > 10 µM
- IC50 [14]: 0.035 µM
- inhibition [15]: 0%
- IC50 [16]: > 25 µM
- inhibition [17]: Dose-Dependent Effect
- IC50 [18]: > 10 µM
- inhibition [19]: inactive
- inhibition [20]: 1%
- IC50 [21]: 0.701 µM
- Activity [22]: Active
- inhibition [23]: 22%
- inhibition [24]: 32%
- inhibition [25]: -8%
